Assay results taken from ChEMBL document CHEMBL1764968, “Structural simplification of bioactive natural products with multicomponent synthesis. 3. Fused uracil-containing heterocycles as novel topoisomerase-targeting agents” (2011).
Calls of active or inactive are those of the source. No cut-off for these calls is given here.

Experiments:
[1] = system: HeLa; assay: Cytotoxicity against human HeLa cells after 72 hrs by MTT assay; type: functional
Method in brief: (§1)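 Cells plated 24 h in 96-well plates at 10,000–40,000 cells/mL depending on line. U373 grown in MEM, other lines in RPMI, both with 5% heat-inactivated FCS. Cells exposed to compounds (or none, control) for 72 h. MTT reduction to formazan read at 570 nm against 630 nm reference. Sextuplicate per condition.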

[2] = system: Jurkat; assay: Cytotoxicity against human Jurkat cells after 72 hrs by MTT assay; type: functional; method in brief: as §1
[3] = system: MCF7; assay: Cytotoxicity against human MCF7 cells after 72 hrs by MTT assay; type: functional; settings: MCF7, 72 h; method in brief: as §1
[4] = system: A549; assay: Cytotoxicity against human A549 cells after 72 hrs by MTT assay; type: functional; settings: A549, 72 h; method in brief: as §1
[5] = system: LoVo; assay: Cytotoxicity against human LoVo cells after 72 hrs by MTT assay; type: functional; method in brief: as §1
[6] = Cytotoxicity against human U373 cells after 72 hrs by MTT assay; type: functional, U-373MG ATCC; settings: U373 MG; method in brief: as §1
[7] = system: SK-MEL; assay: Cytotoxicity against human SK-MEL cells after 72 hrs by MTT assay; type: functional; method in brief: as §1
[8] = system: PC-3; assay: Cytotoxicity against human PC3 cells after 72 hrs by MTT assay; type: functional; settings: PC-3, 72 h; method in brief: as §1
[9] = system: U-373MG ATCC; assay: Cytostatic activity against human U373 cells assessed as morphological changes after 72 hrs by phase contrast microscopy; type: functional, cell-based
[10] = molecular target: T1, DNA topoisomerase 1 (Homo sapiens) (UniProt P11387); assay: Inhibition of human DNA topoisomerase 1-mediated relaxation of supercoiled pGEM1 plasmid DNA at 250 uM after 30 mins by agarose gel electrophoresis
T1 sequence (whole entry): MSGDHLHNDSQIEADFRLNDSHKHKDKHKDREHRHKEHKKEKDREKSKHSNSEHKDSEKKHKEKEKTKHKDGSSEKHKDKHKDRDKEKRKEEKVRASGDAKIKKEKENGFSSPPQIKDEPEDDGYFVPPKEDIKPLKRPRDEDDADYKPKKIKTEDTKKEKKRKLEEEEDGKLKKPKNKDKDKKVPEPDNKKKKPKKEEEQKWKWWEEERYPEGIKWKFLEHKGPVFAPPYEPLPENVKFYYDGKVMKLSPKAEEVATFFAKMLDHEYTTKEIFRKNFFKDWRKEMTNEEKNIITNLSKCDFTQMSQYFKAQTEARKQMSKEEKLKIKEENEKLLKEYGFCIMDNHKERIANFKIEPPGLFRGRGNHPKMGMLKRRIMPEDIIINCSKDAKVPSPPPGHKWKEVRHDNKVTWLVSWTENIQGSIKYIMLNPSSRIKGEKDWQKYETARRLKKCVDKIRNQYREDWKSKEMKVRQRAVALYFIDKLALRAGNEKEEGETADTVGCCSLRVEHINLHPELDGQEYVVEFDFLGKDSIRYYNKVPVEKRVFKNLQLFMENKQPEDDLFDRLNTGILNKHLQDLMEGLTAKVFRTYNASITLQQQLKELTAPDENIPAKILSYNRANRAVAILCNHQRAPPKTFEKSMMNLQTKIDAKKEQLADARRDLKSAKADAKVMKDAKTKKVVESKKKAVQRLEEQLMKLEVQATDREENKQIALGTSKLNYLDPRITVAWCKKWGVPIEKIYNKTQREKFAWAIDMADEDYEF
Method in brief: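 Enzyme source: nuclear extract of MCF-7 cells (0.1 μL). 250 ng supercoiled pGEM1 plasmid incubated 30 min at 37 °C with compound (10–250 μM) in 10 mM Tris pH 7.9, 100 mM KCl, 10 mM MgCl2, 0.5 mM DTT, 0.5 mM EDTA, 0.03 mg/mL BSA. Camptothecin 100 μM as positive control. Stopped with SDS/proteinase K, 30 min at 37 °C. Run on 1% agarose, stained with ethidium bromide.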

[11] = molecular target: T1, DNA topoisomerase 1 (Homo sapiens); assay: Effect on human DNA topoisomerase 1-mediated supercoiled pGEM1 plasmid DNA cleavage complex stabilization at up to 100 uM by agarose gel electrophoresis
[12] = molecular target: DNA topoisomerase 2-alpha (Homo sapiens) (UniProt P11388); assay: Inhibition of human DNA topoisomerase 2-mediated decatenation of catenated kinetoplast DNA at 1 uM after 1 hr by agarose gel electrophoresis
Method in brief: (§2)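 0.2 μg catenated kinetoplast DNA incubated 1 h at 37 °C with compound in 50 mM Tris-Cl pH 8.0, 150 mM NaCl, 10 mM MgCl2, 5 mM ATP, 0.5 mM DTT, 30 μg/mL BSA. Doxorubicin 5 μM as positive control. Stopped with SDS/proteinase K, 30 min at 37 °C. Run on 1% agarose (55 V, 2 h), stained with ethidium bromide.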

[13] = molecular target: DNA topoisomerase 2-alpha (Homo sapiens) (UniProt P11388); assay: Inhibition of human DNA topoisomerase 2-mediated decatenation of catenated kinetoplast DNA at 5 uM after 1 hr by agarose gel electrophoresis; method in brief: as §2

DNA topoisomerase 2-alpha (Homo sapiens), sequence (P11388 whole entry): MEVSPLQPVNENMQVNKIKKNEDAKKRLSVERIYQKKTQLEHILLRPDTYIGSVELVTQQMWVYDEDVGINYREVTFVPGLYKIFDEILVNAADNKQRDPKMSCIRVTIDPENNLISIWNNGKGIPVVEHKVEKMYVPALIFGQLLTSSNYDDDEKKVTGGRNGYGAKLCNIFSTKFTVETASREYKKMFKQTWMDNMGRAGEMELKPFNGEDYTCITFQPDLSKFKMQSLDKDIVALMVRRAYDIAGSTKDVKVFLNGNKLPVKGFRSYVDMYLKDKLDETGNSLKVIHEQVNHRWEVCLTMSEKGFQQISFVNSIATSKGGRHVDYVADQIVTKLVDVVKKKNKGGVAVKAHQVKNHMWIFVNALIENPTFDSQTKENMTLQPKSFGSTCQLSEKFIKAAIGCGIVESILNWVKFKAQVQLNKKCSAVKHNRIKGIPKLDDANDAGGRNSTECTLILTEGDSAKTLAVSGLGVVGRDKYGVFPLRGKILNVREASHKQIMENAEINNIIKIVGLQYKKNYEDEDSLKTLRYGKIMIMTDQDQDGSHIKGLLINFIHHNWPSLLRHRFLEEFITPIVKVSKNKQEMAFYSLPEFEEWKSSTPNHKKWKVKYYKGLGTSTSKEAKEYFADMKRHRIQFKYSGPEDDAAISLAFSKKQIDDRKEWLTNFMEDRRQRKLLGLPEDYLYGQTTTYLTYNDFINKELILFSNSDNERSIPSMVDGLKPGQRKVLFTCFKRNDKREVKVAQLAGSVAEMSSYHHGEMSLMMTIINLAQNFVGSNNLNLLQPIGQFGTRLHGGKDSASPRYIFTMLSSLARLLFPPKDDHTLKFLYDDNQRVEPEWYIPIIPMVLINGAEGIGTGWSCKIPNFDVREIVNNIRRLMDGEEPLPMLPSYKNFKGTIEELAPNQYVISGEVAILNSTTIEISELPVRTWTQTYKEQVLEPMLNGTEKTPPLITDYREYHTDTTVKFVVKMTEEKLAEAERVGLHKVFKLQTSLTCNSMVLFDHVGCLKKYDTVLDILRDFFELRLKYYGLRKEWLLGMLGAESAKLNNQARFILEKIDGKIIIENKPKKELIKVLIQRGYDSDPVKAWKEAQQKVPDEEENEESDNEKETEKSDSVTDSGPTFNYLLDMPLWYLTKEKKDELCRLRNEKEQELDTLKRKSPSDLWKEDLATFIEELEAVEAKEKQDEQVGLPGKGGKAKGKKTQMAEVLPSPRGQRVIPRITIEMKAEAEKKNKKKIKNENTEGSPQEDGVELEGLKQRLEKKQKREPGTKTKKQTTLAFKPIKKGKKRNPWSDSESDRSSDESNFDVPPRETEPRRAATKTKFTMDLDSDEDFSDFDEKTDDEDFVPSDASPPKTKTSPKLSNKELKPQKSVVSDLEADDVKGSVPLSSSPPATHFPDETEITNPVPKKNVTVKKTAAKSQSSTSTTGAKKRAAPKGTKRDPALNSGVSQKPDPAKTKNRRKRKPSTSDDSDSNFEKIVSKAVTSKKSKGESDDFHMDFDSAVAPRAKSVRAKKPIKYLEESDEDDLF

Molecule `CSc1ccc(-c2c3c(nc4[nH]c(=O)[nH]c(=O)c24)-c2ccccc2C3=O)cc1` has a GI50 [1] of 170 nM, a GI50 [2] of 50 nM and a GI50 [3] of 450 nM. It also gave a GI50 [4] of 610 nM, a GI50 [5] of 290 nM and a GI50 [6] of 100 nM. For the same molecule, the GI50 [7] was 230 nM, the GI50 [8] was 190 nM and the Activity [9] was “Active”. For the same molecule, the inhibition [10] was “Active”, the Activity [11] was “inactive” and the inhibition [12] was “Active”. The inhibition [13] was “Active”.
For `COc1cccc2c1C(=O)c1c(O)c3c(c(O)c1C2=O)C[C@@](O)(C(=O)CO)C[C@@H]3O[C@H]1C[C@H](N)[C@H](O)[C@H](C)O1`, the inhibition [13] was “Active”.
`CSc1ccc(C2C3=C(Nc4[nH]c(=O)[nH]c(=O)c42)c2ccccc2C3=O)cc1` (configuration not stated) showed a GI50 [1] of 370 nM, a GI50 [2] of 190 nM and a GI50 [3] of 360 nM. The GI50 [4] was 470 nM, the GI50 [5] was 490 nM and the GI50 [6] was 100 nM. The GI50 [7] was 1800 nM, the GI50 [8] was 400 nM and the Activity [9] was “Active”. The inhibition [10] was “Active” and the Activity [11] was “inactive”.
In the case of `Cc1ccc(-c2c3c(nc4[nH]c(=O)[nH]c(=O)c24)-c2ccccc2C3=O)cc1C`, the GI50 [1] is reported as 190 nM, the GI50 [2] is reported as 170 nM and the GI50 [3] is reported as 190 nM. The GI50 [4] was 140 nM, the GI50 [5] was 330 nM and the GI50 [6] was 500 nM. The GI50 [7] was 450 nM, the GI50 [8] was 480 nM and the Activity [9] was “Active”. For the same molecule, the Activity [11] was “inactive”, the inhibition [12] was “Active” and the inhibition [13] was “Active”.
